Experimental data as given in PMC8897028 (Acta Pharmaceutica Sinica. B, 2021).
Positions count from the first letter of the chain named.

Assays:
[1] = biological target: T1, mTRPV3 L669A (Mus musculus, UniProt Q8K424, L669A); assay: whole-cell patch-clamp of mTRPV3 L669A mutant in HEK293 cells; format: cell-based; conditions: compound 50 μmol/L; 2-APB; compared with WT mTRPV3
T1 sequence (Q8K424 1-791 L669A): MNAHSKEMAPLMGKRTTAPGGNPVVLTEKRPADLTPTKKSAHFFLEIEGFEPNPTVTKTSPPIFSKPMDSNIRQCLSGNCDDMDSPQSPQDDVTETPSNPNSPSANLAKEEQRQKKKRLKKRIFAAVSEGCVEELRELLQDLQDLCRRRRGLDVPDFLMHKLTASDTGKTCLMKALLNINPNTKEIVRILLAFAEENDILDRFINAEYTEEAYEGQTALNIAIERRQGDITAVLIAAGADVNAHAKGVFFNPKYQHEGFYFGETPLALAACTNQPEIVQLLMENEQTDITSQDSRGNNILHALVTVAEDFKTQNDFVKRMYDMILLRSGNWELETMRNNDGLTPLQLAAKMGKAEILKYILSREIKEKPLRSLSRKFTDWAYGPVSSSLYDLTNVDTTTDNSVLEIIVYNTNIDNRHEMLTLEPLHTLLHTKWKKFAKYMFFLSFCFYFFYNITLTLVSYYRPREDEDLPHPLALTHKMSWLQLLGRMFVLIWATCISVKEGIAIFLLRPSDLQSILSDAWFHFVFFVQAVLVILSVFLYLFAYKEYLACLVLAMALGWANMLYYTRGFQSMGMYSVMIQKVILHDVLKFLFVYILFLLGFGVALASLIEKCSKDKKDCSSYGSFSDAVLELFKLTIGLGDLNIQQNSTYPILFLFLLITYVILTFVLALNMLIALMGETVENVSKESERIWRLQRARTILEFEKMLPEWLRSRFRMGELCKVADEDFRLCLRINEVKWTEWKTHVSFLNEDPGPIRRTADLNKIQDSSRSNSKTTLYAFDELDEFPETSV
How it was run: (§1)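 Mouse Trpv3 point mutants were made by site-directed mutagenesis, sequence-verified, and transiently expressed in HEK293 cells alongside wild-type mTRPV3. Whole-cell ramp recordings (−100 to +100 mV, 500 ms, holding 0 mV) were made at 22–24 °C. Currents were activated by 2-APB, and inhibition by 50 μmol/L test compound in the presence of 2-APB was compared with wild type; n = 3–8.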

[2] = biological target: T2, hTRPV3 (Homo sapiens, UniProt Q8NET8); assay: inside-out single-channel recordings of HEK293 cells overexpressing hTRPV3; format: biochemical; conditions: for channel open probability: compound 100 μmol/L in the presence of carvacrol 300 μmol/L, from 26.9 ± 5.5%, +80 mV, n = 4; for effect on ion permeation or single-channel conductance: single-channel level
T2 sequence (Q8NET8 1-790): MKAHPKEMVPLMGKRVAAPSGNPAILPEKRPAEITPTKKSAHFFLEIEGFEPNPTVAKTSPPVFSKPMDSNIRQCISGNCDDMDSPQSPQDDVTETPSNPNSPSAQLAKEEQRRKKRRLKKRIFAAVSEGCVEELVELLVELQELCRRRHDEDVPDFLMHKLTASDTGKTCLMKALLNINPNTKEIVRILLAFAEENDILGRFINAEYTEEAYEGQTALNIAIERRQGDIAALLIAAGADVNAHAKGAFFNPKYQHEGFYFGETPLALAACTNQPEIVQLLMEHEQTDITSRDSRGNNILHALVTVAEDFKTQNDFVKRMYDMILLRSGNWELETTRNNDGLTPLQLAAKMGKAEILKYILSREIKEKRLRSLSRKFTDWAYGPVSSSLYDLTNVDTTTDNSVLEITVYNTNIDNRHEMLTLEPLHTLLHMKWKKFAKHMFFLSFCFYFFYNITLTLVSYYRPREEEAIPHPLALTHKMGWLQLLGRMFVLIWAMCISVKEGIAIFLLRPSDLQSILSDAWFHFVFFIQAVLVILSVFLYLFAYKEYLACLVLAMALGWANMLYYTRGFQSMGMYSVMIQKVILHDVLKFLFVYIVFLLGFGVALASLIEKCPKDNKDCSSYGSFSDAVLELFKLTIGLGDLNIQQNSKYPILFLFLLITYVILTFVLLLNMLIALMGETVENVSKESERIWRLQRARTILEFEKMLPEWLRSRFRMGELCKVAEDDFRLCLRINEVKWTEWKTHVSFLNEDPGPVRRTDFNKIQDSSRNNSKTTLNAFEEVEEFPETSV
How it was run: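 Inside-out patches from EGFP-identified HEK293 cells, 18 h after hTRPV3 transfection, used 6–10 MΩ pipettes. Patches were held at 0 mV, then stepped to +80 mV. Currents were sampled at 10 kHz, filtered at 2.9 kHz, at 22–24 °C. All-points histograms were Gaussian-fitted for conductance and mean open probability; n = 4.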

[3] = biological target: T3, mTRPV3 F666A (Mus musculus, UniProt Q8K424, F666A); assay: whole-cell patch-clamp of mTRPV3 F666A mutant in HEK293 cells; format: cell-based; conditions: compound 50 μmol/L; 2-APB; compared with WT mTRPV3
T3 sequence (Q8K424 1-791 F666A): T1 sequence (Q8K424 1-791 L669A) with F666A, A669L
How it was run: as §1

[4] = test system: HEK293 cells expressing hTRPV3; assay: cell proliferation MTT assay, HEK293 cells transfected with hTRPV3; format: cell-based, human; conditions: IAB at 10 and 100 μmol/L with carvacrol 300 μmol/L, 24 h
How it was run: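 hTRPV3-transfected HEK293 or HaCaT cells were plated at 5 × 10^3 per well for 24 h, then exposed 24 h to TRPV3 activator and/or inhibitor in culture medium. MTT (5 mg/mL solution) was added for 4 h. Medium was removed, formazan dissolved in DMSO, and absorbance read at 490 nm.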

| Structure (SMILES) | effect of mutation on compound-induced inhibition of mTRPV3 currents [1] | channel open probability [2] [%] | effect on ion permeation or single-channel conductance [2] | effect of mutation on compound-induced inhibition of mTRPV3 currents [3] | reversal of overactive TRPV3-induced inhibition of cell proliferation [4] |
| --- | --- | --- | --- | --- | --- |
| O=C(/C=C/c1ccc(O)c(O)c1)O[C@@H]1C[C@](O)(C(=O)O)C[C@@H](OC(=O)/C=C/c2ccc(O)c(O)c2)[C@H]1O [IAA, isochlorogenic acid A] | no obvious effect | 3.7 ± 1.2 | no effect | markedly reduced |  |
| O=C(/C=C/c1ccc(O)c(O)c1)O[C@@H]1[C@H](O)C[C@@](O)(C(=O)O)C[C@H]1OC(=O)/C=C/c1ccc(O)c(O)c1 [IAB, isochlorogenic acid B] | no obvious effect | 3.2 ± 1.1 | no effect | markedly reduced | significantly reversed |
